Test results from ChEMBL document CHEMBL2203049, “Novel retinoic acid 4-hydroxylase (CYP26) inhibitors based on a 3-(1H-imidazol- and triazol-1-yl)-2,2-dimethyl-3-(4-(phenylamino)phenyl)propyl scaffold” (Bioorg Med Chem, 2012).
One block for each molecule: values may come before it.

Columns and labels:
[1] = molecular target: T1, Cytochrome P450 26A1 (Homo sapiens, UniProt O43174); assay: Inhibition of CYP26A1 in human MCF7 cell microsomes using [3H]ATRA as substrate after 1 hr by scintillation counter analysis; parameters: species or system Microsome
T1 sequence (O43174 whole entry): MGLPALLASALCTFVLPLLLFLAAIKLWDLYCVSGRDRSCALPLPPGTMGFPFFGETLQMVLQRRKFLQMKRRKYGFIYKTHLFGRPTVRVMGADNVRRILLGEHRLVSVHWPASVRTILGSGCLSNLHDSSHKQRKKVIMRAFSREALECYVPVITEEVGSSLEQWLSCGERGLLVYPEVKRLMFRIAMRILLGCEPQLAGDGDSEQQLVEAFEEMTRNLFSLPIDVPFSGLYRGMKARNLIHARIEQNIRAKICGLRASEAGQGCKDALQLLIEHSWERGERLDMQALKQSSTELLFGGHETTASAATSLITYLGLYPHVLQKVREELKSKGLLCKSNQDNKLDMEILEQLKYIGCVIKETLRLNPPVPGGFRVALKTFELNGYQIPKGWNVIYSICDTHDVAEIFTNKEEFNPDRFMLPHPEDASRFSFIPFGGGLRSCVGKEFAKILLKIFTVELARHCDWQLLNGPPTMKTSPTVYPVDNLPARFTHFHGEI
Summary of the method: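 MCF-7 cells (RPMI 1640, 10% FCS, 2 mM L-glutamine, 37 °C, 5% CO₂) pretreated 24 h with 1 µM RA to induce CYP26; microsomes by differential centrifugation, activity normalised by cytochrome c reductase. 50 µg microsomal protein, 2 mM NADPH, 10 nM ATRA plus 0.1 µCi ³H-ATRA, pH 7.4 Tris/KCl/MgCl₂/BSA, inhibitor 1–1000 nM, 1 h 37 °C; acetonitrile quench, C18 HPLC, flow scintillation; inhibition from metabolite peak area fraction versus no-inhibitor control.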

[2] = molecular target: CYP3A4 (Homo sapiens, UniProt P08684); assay: Inhibition of CYP3A4 in human liver microsomes at 0.4 uM; format: ADME, Microsome
Sequence of CYP3A4 (P08684 whole entry): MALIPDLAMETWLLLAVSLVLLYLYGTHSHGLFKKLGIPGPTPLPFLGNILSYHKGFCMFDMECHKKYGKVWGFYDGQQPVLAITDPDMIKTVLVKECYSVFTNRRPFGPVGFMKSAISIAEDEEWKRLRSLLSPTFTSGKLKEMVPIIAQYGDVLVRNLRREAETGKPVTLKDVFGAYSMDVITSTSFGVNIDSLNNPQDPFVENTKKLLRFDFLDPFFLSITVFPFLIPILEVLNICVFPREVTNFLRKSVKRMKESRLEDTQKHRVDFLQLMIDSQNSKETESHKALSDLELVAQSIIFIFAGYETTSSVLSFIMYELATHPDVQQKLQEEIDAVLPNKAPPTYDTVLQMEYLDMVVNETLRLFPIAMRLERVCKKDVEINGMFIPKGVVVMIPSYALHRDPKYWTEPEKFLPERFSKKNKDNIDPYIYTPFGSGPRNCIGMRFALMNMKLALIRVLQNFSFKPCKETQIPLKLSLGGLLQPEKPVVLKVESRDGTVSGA

[3] = molecular target: CYP2D6 (Homo sapiens, UniProt P10635); assay: Inhibition of CYP2D6 in human liver microsomes at 0.4 uM; format: ADME, Microsome
Sequence of CYP2D6 (P10635 whole entry): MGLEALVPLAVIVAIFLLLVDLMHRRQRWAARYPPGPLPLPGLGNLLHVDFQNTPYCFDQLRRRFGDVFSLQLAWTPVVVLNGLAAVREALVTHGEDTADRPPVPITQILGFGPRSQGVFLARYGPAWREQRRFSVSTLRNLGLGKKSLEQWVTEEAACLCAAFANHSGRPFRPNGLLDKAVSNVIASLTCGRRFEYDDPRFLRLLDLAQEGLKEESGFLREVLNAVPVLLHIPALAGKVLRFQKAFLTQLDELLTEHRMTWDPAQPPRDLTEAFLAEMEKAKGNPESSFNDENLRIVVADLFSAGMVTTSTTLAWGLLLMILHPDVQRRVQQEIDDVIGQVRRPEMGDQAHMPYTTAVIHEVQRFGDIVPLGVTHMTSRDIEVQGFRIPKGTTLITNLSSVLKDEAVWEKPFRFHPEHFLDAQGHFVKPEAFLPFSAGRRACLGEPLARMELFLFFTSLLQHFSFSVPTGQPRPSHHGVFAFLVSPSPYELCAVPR

[4] = molecular target: CYP2C19 (Homo sapiens, UniProt P33261); assay: Inhibition of CYP2C19 in human liver microsomes at 0.4 uM; format: ADME, Microsome
Sequence of CYP2C19 (P33261 whole entry): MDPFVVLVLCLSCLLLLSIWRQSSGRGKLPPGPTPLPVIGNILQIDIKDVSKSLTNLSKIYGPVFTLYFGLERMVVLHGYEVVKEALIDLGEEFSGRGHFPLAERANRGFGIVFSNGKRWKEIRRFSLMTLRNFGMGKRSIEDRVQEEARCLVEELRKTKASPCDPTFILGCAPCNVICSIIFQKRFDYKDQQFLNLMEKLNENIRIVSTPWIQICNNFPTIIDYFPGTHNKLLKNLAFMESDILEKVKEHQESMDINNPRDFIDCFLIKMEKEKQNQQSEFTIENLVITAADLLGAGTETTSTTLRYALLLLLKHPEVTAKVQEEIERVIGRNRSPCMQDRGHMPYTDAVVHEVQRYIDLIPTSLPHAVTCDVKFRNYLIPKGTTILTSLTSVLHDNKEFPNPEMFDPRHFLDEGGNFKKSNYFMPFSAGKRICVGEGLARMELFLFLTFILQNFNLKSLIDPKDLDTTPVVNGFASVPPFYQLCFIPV

[5] = molecular target: CYP2C9 (Homo sapiens, UniProt P11712); assay: Inhibition of CYP2C9 in human liver microsomes at 0.4 uM; format: ADME, Microsome
Sequence of CYP2C9 (P11712 whole entry): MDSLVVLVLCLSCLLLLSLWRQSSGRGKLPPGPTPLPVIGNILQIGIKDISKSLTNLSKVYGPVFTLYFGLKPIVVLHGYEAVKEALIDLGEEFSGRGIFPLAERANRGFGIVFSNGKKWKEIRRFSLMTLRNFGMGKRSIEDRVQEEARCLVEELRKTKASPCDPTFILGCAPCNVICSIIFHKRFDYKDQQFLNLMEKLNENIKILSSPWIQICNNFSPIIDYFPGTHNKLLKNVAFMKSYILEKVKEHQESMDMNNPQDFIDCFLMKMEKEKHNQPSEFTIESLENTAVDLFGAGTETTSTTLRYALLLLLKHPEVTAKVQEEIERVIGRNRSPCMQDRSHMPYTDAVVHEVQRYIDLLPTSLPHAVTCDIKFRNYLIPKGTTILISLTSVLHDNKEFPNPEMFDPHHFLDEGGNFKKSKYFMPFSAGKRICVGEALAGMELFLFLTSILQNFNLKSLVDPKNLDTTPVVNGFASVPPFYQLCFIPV

[6] = molecular target: T2, CYP1A2 (Homo sapiens, UniProt P05177); assay: Inhibition of CYP1A2 in human liver microsomes at 0.4 uM; format: ADME, Microsome
T2 sequence (P05177 whole entry): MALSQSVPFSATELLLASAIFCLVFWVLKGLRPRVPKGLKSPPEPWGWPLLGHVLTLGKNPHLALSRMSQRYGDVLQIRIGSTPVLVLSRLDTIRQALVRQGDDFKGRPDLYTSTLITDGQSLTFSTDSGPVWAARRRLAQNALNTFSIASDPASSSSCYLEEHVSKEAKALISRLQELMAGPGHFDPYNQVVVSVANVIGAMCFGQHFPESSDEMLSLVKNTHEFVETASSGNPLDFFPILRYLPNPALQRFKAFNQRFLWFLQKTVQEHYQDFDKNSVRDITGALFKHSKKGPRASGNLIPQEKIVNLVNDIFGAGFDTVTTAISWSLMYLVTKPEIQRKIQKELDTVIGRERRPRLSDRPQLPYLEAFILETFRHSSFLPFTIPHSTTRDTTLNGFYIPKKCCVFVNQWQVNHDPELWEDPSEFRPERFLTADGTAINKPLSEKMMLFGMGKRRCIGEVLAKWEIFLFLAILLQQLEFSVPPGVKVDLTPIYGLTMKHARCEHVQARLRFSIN

[7] = Selectivity ratio of IC50 for CYP1A2 in human liver microsomes to IC50 for CYP26A1 in human MCF7 cell microsomes
[8] = molecular target: Cytochrome P450 2D6 (Homo sapiens, UniProt P10635); assay: Inhibition of CYP2D6 in human liver microsomes; format: ADME, Microsome
Sequence of Cytochrome P450 2D6 (P10635 whole entry): as the sequence (P10635 whole entry) above

[9] = molecular target: Cytochrome P450 3A4 (Homo sapiens, UniProt P08684); assay: Inhibition of CYP3A4 in human liver microsomes; format: ADME, Microsome
Sequence of Cytochrome P450 3A4 (P08684 whole entry): as the sequence (P08684 whole entry) above

[10] = molecular target: Cytochrome P450 2C9 (Homo sapiens, UniProt P11712); assay: Inhibition of CYP2C9 in human liver microsomes; format: ADME, Microsome
Sequence of Cytochrome P450 2C9 (P11712 whole entry): as the sequence (P11712 whole entry) above

[11] = Selectivity ratio of IC50 for CYP3A4 in human liver microsomes to IC50 for CYP26A1 in human MCF7 cell microsomes
[12] = molecular target: T3, Cytochrome P450 1A2 (Homo sapiens, UniProt P05177); assay: Inhibition of CYP1A2 in human liver microsomes; format: ADME, Microsome
T3 sequence (P05177 whole entry): T2 sequence (P05177 whole entry)

[13] = Selectivity ratio of IC50 for CYP2C9 in human liver microsomes to IC50 for CYP26A1 in human MCF7 cell microsomes
[14] = molecular target: Cytochrome P450 2C19 (Homo sapiens, UniProt P33261); assay: Inhibition of CYP2C19 in human liver microsomes; format: ADME, Microsome
Sequence of Cytochrome P450 2C19 (P33261 whole entry): as the sequence (P33261 whole entry) above

[15] = Selectivity ratio of IC50 for CYP2D6 in human liver microsomes to IC50 for CYP26A1 in human MCF7 cell microsomes

SMILES: COC(=O)C(C)(C)C(c1ccc(Nc2ccc(C(C)=O)cc2)cc1)n1cncn1 (stereo not drawn)
IC50 [1]: 0.095 µM

SMILES: CC(C)(C(=O)O)C(c1ccc(Nc2ccccc2)cc1)n1ccnc1 (stereo not drawn)
IC50 [1]: > 1 µM

SMILES: COC(=O)C(C)(C)C(c1ccc(Nc2ccccc2)cc1)n1cncn1 (stereo not drawn)
Ratio IC50 [7]: >100
IC50 [1]: 0.013 µM
IC50 [8]: 1.3 µM
inhibition at 0.4 µM [2]: 47%
IC50 [9]: 0.2 µM
IC50 [10]: 9.1 µM
inhibition at 0.4 µM [3]: 13%
Ratio IC50 [11]: 15
IC50 [12]: 8.5 µM
inhibition at 0.4 µM [4]: 19%
inhibition at 0.4 µM [5]: 19%
inhibition at 0.4 µM [6]: 10%
Ratio IC50 [13]: >100
IC50 [14]: 4.2 µM
Ratio IC50 [15]: >100

SMILES: CNC(=O)C(C)(C)C(c1ccc(Nc2ccc(OC)cc2)cc1)n1ccnc1 (stereo not drawn)
IC50 [1]: > 1 µM

SMILES: CNC(=O)C(C)(C)C(c1ccc(Nc2ccccc2)cc1)n1ccnc1 (stereo not drawn)
IC50 [1]: 0.2 µM

Now from value to molecule:

IC50 [1]: 1 µM
SMILES: CNC(=O)C(C)(C)C(c1ccc(Nc2ccc(Cl)cc2)cc1)n1ccnc1 (stereo not drawn)

inhibition at 0.4 µM [2]: 83%
inhibition at 0.4 µM [3]: 27%
inhibition at 0.4 µM [4]: 17%
inhibition at 0.4 µM [5]: 3%
inhibition at 0.4 µM [6]: 6%
SMILES: C[C@H]([C@@H](c1ccc(Nc2nc3ccccc3s2)cc1)n1cncn1)N(C)C

IC50 [1]: 1 µM
SMILES: CNC(=O)C(C)(C)C(c1ccc(Nc2ccccc2)cc1)n1cncn1 (stereo not drawn)

IC50 [1]: 0.085 µM
SMILES: CC(C)(C(=O)O)C(c1ccc(Nc2ccc(C(=O)O)cc2)cc1)n1cncn1 (stereo not drawn)

IC50 [1]: 0.25 µM
SMILES: CCNC(=O)C(C)(C)C(c1ccc(Nc2ccccc2)cc1)n1ccnc1 (stereo not drawn)
